# Measured values from ChEMBL document CHEMBL2062460, “Disubstituted thiourea derivatives and their activity on CNS: synthesis and biological evaluation” (Eur J Med Chem, 2012).
# Active and inactive are the calls of the source. The rule behind the calls is not given here.
# Test system: Staphylococcus aureus
# Assay: Antibacterial activity against methicillin-susceptible Staphylococcus aureus clinical isolate 369/09 after 18 hrs by twofold serial agar dilution technique
# Format: functional
# Settings: clinical isolate 369/09, 18 h
# How it was run: (§1)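 Clinical isolates came from patients in Warsaw Medical University Hospitals and were classed as methicillin-susceptible or -resistant. MIC was determined by twofold serial agar dilution on Mueller–Hinton II agar (CLSI), 3.125–400 µg/mL in agar, with compounds in methanol or DMSO. Inoculum was 10^4 CFU/mL and plates were read after 18 h at 35 °C.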
row,SMILES,MIC [µg/mL]
1,Fc1ccccc1NC(=S)Nc1nc[nH]n1,> 400

# Test system: Escherichia coli
# Assay: Antibacterial activity against Escherichia coli ATCC 25922 at 400 ug/disc after 18 hrs by disc diffusion method
# Format: functional, organism-based
# Settings: not given
# How it was run: (§2)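 Disc diffusion per CLSI on Mueller–Hinton II agar; 9 mm paper discs loaded from methanol or DMSO solutions to 400 µg per disc, dried; growth inhibition zone diameter read after 18 h at 35 °C.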
row,SMILES,diameter of the inhibition zone (DIZ)
1,Fc1ccccc1NC(=S)Nc1nc[nH]n1,inactive

# Test system: Staphylococcus aureus
# Assay: Antibacterial activity against methicillin-resistant Staphylococcus aureus clinical isolate 277/08 after 18 hrs by twofold serial agar dilution technique
# Format: functional
# Settings: clinical isolate 277/08, 18 h
# How it was run: as §1
row,SMILES,MIC [µg/mL]
1,Fc1ccccc1NC(=S)Nc1nc[nH]n1,> 400

# Test system: Micrococcus luteus
# Assay: Antibacterial activity against Micrococcus luteus ATCC 9341 after 18 hrs by twofold serial agar dilution technique
# Format: functional
# Settings: ATCC 9341, 18 h
row,SMILES,MIC [µg/mL]
1,Fc1ccccc1NC(=S)Nc1nc[nH]n1,100

# Test system: Staphylococcus aureus
# Assay: Antibacterial activity against methicillin-susceptible Staphylococcus aureus clinical isolate 338/08 after 18 hrs by twofold serial agar dilution technique
# Format: functional
# Settings: clinical isolate 338/08, 18 h
# How it was run: as §1
row,SMILES,MIC [µg/mL]
1,Fc1ccccc1NC(=S)Nc1nc[nH]n1,> 400

# Test system: Staphylococcus aureus
# Assay: Antibacterial activity against methicillin-resistant Staphylococcus aureus clinical isolate 309/08 after 18 hrs by twofold serial agar dilution technique
# Format: functional
# Settings: clinical isolate 309/08, 18 h
# How it was run: as §1
row,SMILES,MIC [µg/mL]
1,Fc1ccccc1NC(=S)Nc1nc[nH]n1,> 400

# Test system: Staphylococcus aureus
# Assay: Antibacterial activity against methicillin-resistant Staphylococcus aureus clinical isolate 325/09 after 18 hrs by twofold serial agar dilution technique
# Format: functional
# Settings: clinical isolate 325/09, 18 h
# How it was run: as §1
row,SMILES,MIC [µg/mL]
1,Fc1ccccc1NC(=S)Nc1nc[nH]n1,> 400

# Test system: Staphylococcus aureus
# Assay: Antibacterial activity against methicillin-resistant Staphylococcus aureus clinical isolate 376/09 after 18 hrs by twofold serial agar dilution technique
# Format: functional
# Settings: clinical isolate 376/09, 18 h
# How it was run: as §1
row,SMILES,MIC [µg/mL]
1,Fc1ccccc1NC(=S)Nc1nc[nH]n1,> 400

# Test system: Proteus vulgaris
# Assay: Antibacterial activity against Proteus vulgaris NCTC 4635 at 400 ug/disc after 18 hrs by disc diffusion method
# Format: functional, organism-based
# Settings: not given
# How it was run: as §2
row,SMILES,diameter of the inhibition zone (DIZ)
1,Fc1ccccc1NC(=S)Nc1nc[nH]n1,inactive

# Test system: Staphylococcus aureus
# Assay: Antibacterial activity against Staphylococcus aureus ATCC 25923 at 400 ug/disc after 18 hrs by disc diffusion method
# Format: functional
# Settings: ATCC 25923, 18 h, read-out: DIZ
# How it was run: as §2
row,SMILES,zone of inhibition at 400 µg/disc [mm]
1,Fc1ccccc1NC(=S)Nc1nc[nH]n1,19

# Test system: Staphylococcus aureus
# Assay: Antibacterial activity against Staphylococcus aureus NCTC 4163 after 18 hrs by twofold serial agar dilution technique
# Format: functional
# Settings: NCTC 4163, 18 h
# How it was run: (§3)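 Twofold serial agar dilution on Mueller–Hinton II agar, following CLSI guidelines. Compounds were dissolved in methanol or DMSO and tested at final agar concentrations of 3.125–400 µg/mL. Final inoculum was 10^4 CFU/mL.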
row,SMILES,MIC [µg/mL]
1,Fc1ccccc1NC(=S)Nc1nc[nH]n1,200

# Test system: Candida parapsilosis
# Assay: Antifungal activity against Candida parapsilosis ATCC 22019 at 400 ug/disc after 18 hrs by disc diffusion method
# Format: functional, organism-based
# Settings: not given
# How it was run: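 Yeasts tested by disc diffusion (CLSI) on RPMI agar with 2% glucose; 9 mm paper discs bearing 400 µg compound from methanol or DMSO solution; inhibition zone diameter read after 18 h at 35 °C.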
row,SMILES,diameter of the inhibition zone (DIZ)
1,Fc1ccccc1NC(=S)Nc1nc[nH]n1,inactive

# Test system: Staphylococcus aureus
# Assay: Antibacterial activity against methicillin-susceptible Staphylococcus aureus clinical isolate 261/08 after 18 hrs by twofold serial agar dilution technique
# Format: functional
# Settings: clinical isolate 261/08, 18 h
# How it was run: as §1
row,SMILES,MIC [µg/mL]
1,Fc1ccccc1NC(=S)Nc1nc[nH]n1,> 400

# Test system: Bordetella bronchiseptica
# Assay: Antibacterial activity against Bordetella bronchiseptica ATCC 4617 at 400 ug/disc after 18 hrs by disc diffusion method
# Format: functional, organism-based
# Settings: not given
# How it was run: as §2
row,SMILES,diameter of the inhibition zone (DIZ)
1,Fc1ccccc1NC(=S)Nc1nc[nH]n1,inactive

# Test system: Bacillus cereus
# Assay: Antibacterial activity against Bacillus cereus ATCC 11778 at 400 ug/disc after 18 hrs by disc diffusion method
# Format: functional
# Settings: ATCC 11778, 18 h, read-out: DIZ
# How it was run: as §2
row,SMILES,zone of inhibition at 400 µg/disc [mm]
1,Fc1ccccc1NC(=S)Nc1nc[nH]n1,11

# Test system: Escherichia coli
# Assay: Antibacterial activity against Escherichia coli ATCC 10538 at 400 ug/disc after 18 hrs by disc diffusion method
# Format: functional, organism-based
# Settings: not given
# How it was run: as §2
row,SMILES,diameter of the inhibition zone (DIZ)
1,Fc1ccccc1NC(=S)Nc1nc[nH]n1,inactive

# Test system: Enterococcus hirae
# Assay: Antibacterial activity against Enterococcus hirae ATCC 10541 at 400 ug/disc after 18 hrs by disc diffusion method
# Format: functional
# Settings: not given
# How it was run: as §2
row,SMILES,diameter of the inhibition zone (DIZ)
1,Fc1ccccc1NC(=S)Nc1nc[nH]n1,inactive

# Test system: Staphylococcus aureus
# Assay: Antibacterial activity against methicillin-susceptible Staphylococcus aureus clinical isolate 367/09 after 18 hrs by twofold serial agar dilution technique
# Format: functional
# Settings: clinical isolate 367/09, 18 h
# How it was run: as §1
row,SMILES,MIC [µg/mL]
1,Fc1ccccc1NC(=S)Nc1nc[nH]n1,> 400

# Test system: Bacillus subtilis
# Assay: Antibacterial activity against Bacillus subtilis ATCC 6633 at 400 ug/disc after 18 hrs by disc diffusion method
# Format: functional
# Settings: ATCC 6633, 18 h, read-out: DIZ
# How it was run: as §2
row,SMILES,zone of inhibition at 400 µg/disc [mm]
1,Fc1ccccc1NC(=S)Nc1nc[nH]n1,20

# Test system: Staphylococcus aureus
# Assay: Antibacterial activity against methicillin-resistant Staphylococcus aureus clinical isolate 307/08 after 18 hrs by twofold serial agar dilution technique
# Format: functional
# Settings: clinical isolate 307/08, 18 h
# How it was run: as §1
row,SMILES,MIC [µg/mL]
1,Fc1ccccc1NC(=S)Nc1nc[nH]n1,> 400

# Test system: Staphylococcus aureus
# Assay: Antibacterial activity against methicillin-susceptible Staphylococcus aureus clinical isolate 339/09 after 18 hrs by twofold serial agar dilution technique
# Format: functional
# Settings: clinical isolate 339/09, 18 h
# How it was run: as §1
row,SMILES,MIC [µg/mL]
1,Fc1ccccc1NC(=S)Nc1nc[nH]n1,> 400

# Test system: Pseudomonas aeruginosa
# Assay: Antibacterial activity against Pseudomonas aeruginosa NCTC 6749 at 400 ug/disc after 18 hrs by disc diffusion method
# Format: functional, organism-based
# Settings: not given
# How it was run: as §2
row,SMILES,diameter of the inhibition zone (DIZ)
1,Fc1ccccc1NC(=S)Nc1nc[nH]n1,inactive

# Test system: Staphylococcus aureus
# Assay: Antibacterial activity against methicillin-resistant Staphylococcus aureus clinical isolate 356/09 after 18 hrs by twofold serial agar dilution technique
# Format: functional
# Settings: clinical isolate 356/09, 18 h
# How it was run: as §1
row,SMILES,MIC [µg/mL]
1,Fc1ccccc1NC(=S)Nc1nc[nH]n1,> 400

# Test system: Bacillus cereus
# Assay: Antibacterial activity against Bacillus cereus ATCC 11778 after 18 hrs by twofold serial agar dilution technique
# Format: functional
# Settings: ATCC 11778, 18 h
row,SMILES,MIC [µg/mL]
1,Fc1ccccc1NC(=S)Nc1nc[nH]n1,100

# Test system: Staphylococcus aureus
# Assay: Antibacterial activity against Staphylococcus aureus ATCC 6538 at 400 ug/disc after 18 hrs by disc diffusion method
# Format: functional
# Settings: ATCC 6538, 18 h, read-out: DIZ
# How it was run: as §2
row,SMILES,zone of inhibition at 400 µg/disc [mm]
1,Fc1ccccc1NC(=S)Nc1nc[nH]n1,12

# Test system: Micrococcus luteus
# Assay: Antibacterial activity against Micrococcus luteus ATCC 10240 at 400 ug/disc after 18 hrs by disc diffusion method
# Format: functional
# Settings: ATCC 10240, 18 h, read-out: DIZ
# How it was run: as §2
row,SMILES,zone of inhibition at 400 µg/disc [mm]
1,Fc1ccccc1NC(=S)Nc1nc[nH]n1,38

# Test system: Staphylococcus aureus
# Assay: Antibacterial activity against methicillin-resistant Staphylococcus aureus clinical isolate 275/08 after 18 hrs by twofold serial agar dilution technique
# Format: functional
# Settings: clinical isolate 275/08, 18 h
# How it was run: as §1
row,SMILES,MIC [µg/mL]
1,Fc1ccccc1NC(=S)Nc1nc[nH]n1,> 400

# Test system: Staphylococcus aureus
# Assay: Antibacterial activity against Staphylococcus aureus ATCC 29213 after 18 hrs by twofold serial agar dilution technique
# Format: functional
# Settings: ATCC 29213, 18 h
# How it was run: as §3
row,SMILES,MIC [µg/mL]
1,Fc1ccccc1NC(=S)Nc1nc[nH]n1,200

# Test system: Staphylococcus aureus
# Assay: Antibacterial activity against methicillin-resistant Staphylococcus aureus clinical isolate 306/08 after 18 hrs by twofold serial agar dilution technique
# Format: functional
# Settings: clinical isolate 306/08, 18 h
# How it was run: as §1
row,SMILES,MIC [µg/mL]
1,Fc1ccccc1NC(=S)Nc1nc[nH]n1,> 400
